Measurements from ChEMBL document CHEMBL4680268, “Pharmacomodulations of the benzoyl-thiosemicarbazide scaffold reveal antimicrobial agents targeting d-alanyl-d-alanine ligase in bacterio” (Eur J Med Chem, 2020).
pIC50: −log10 of the molar value. Values after ≈ are worked out from the molar mass of the structure shown. Active and inactive are the calls of the source. The rule behind the calls is not given here.

Experiments:
Enterococcus faecalis [1] = test: Inhibition of recombinant Enterococcus faecalis C-terminal His6-tagged DdlB expressed in Escherichia coli LMG194 assessed as residual activity using D-Ala as substrate at 100 uM preincubated with enzyme for 30 mins followed by substrate addition and measured after 20 mins by malachite green based colorimetric analysis relative to control; conditions: time 50.0 min
How it was run: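 Purified E. faecalis His-tagged DdlB (20 mg/L) preincubated 30 min at 30 °C with 100 µM compound and 500 µM ATP in 20 mM Tris-HCl pH 7.4, 10 mM MgCl₂, 10 mM KCl, 10% DMSO; 1 mM D-Ala added, 20 min at 30 °C. Phosphate detected with malachite green reagent, A650 after 25 min dark; residual activity versus no-inhibitor control, triplicate.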

Staphylococcus aureus [2] = test: Antibacterial activity against Staphylococcus aureus ATCC 25923 assessed as reduction in bacterial growth incubated for 18 to 24 hrs by broth microdilution method; type: functional; conditions: time 18-24 hrs
Enterococcus faecalis [3] = test: Antibacterial activity against Enterococcus faecalis ATCC 29212 assessed as reduction in bacterial growth incubated for 18 to 24 hrs by broth microdilution method; type: functional; conditions: time 18-24 hrs
[4] = Inhibition of recombinant Enterococcus faecalis C-terminal His6-tagged DdlB expressed in Escherichia coli LMG194 using D-Ala as substrate preincubated with enzyme for 30 mins followed by substrate addition and measured after 20 mins by malachite green based colorimetric analysis
How it was run: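 DdlB (20 mg/L) malachite green phosphate assay: enzyme, inhibitor and 500 µM ATP preincubated 30 min at 30 °C in Tris-HCl pH 7.4 buffer with MgCl₂, KCl and 10% DMSO, then 1 mM D-Ala for 20 min; A650 read. IC₅₀ from 11 concentrations, also run with 0.01% Triton X-100; mean ± SD of triplicates, n ≥ 2; EC₅₀ given where maximal inhibition stayed below 50%.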

Enterococcus faecalis [5] = test: Antibacterial activity against vancomycin resistant Enterococcus faecalis BM4390 harboring VanB mutant with inactive Ddl and constitutive expression of D-Ala-D-Lac assessed as reduction in bacterial growth incubated for 18 to 24 hrs by broth microdilution method; type: functional; conditions: time 18-24 hrs
How it was run: (§1)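 Broth microdilution in cation-adjusted Mueller-Hinton broth per CLSI; inoculum 10⁶ bacteria/mL. Two-fold serial dilutions, compound in broth with 5% DMSO mixed 1:1 with bacterial suspension, giving 2.5% DMSO final. Top concentration 0.1, 0.4 or 0.8 mM depending on solubility. Incubated 18–24 h at 37 °C. MIC = lowest concentration preventing visible growth.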

Enterococcus faecalis [6] = test: Antibacterial activity against vancomycin resistant Enterococcus faecalis JH2-2::C1 harboring constitutive expression of Ddl and vanB ligase assessed as reduction in bacterial growth incubated for 18 to 24 hrs by broth microdilution method; type: functional; conditions: time 18-24 hrs; how it was run: as §1
Enterococcus faecalis [7] = test: Antibacterial activity against vancomycin resistant Enterococcus faecalis BM4575 harboring VanE genotype, constitutive expression of Ddl and VanE D-Ala-D-Ser ligase assessed as reduction in bacterial growth incubated for 18 to 24 hrs by broth microdilution method; type: functional; conditions: time 18-24 hrs; how it was run: as §1
Staphylococcus aureus [8] = test: Antibacterial activity against methicillin resistant and vancomycin intermediate resistant Staphylococcus aureus MU50 assessed as reduction in bacterial growth incubated for 18 to 24 hrs by broth microdilution method; type: functional; conditions: time 18-24 hrs; how it was run: as §1
Staphylococcus aureus [9] = test: Antibacterial activity against methicillin and linezolid resistant Staphylococcus aureus NRS119 assessed as reduction in bacterial growth incubated for 18 to 24 hrs by broth microdilution method; type: functional; conditions: time 18-24 hrs; how it was run: as §1
Staphylococcus aureus [10] = test: Antibacterial activity against community-acquired methicillin and erythromycin resistant Staphylococcus aureus SA325 assessed as reduction in bacterial growth incubated for 18 to 24 hrs by broth microdilution method; type: functional; conditions: time 18-24 hrs; how it was run: as §1
Staphylococcus aureus [11] = test: Antibacterial activity against hospital-acquired methicillin/ciprofloxacin and moxifloxacin resistant Staphylococcus aureus SA481 assessed as reduction in bacterial growth incubated for 18 to 24 hrs by broth microdilution method; type: functional; conditions: time 18-24 hrs; how it was run: as §1
Staphylococcus aureus [12] = test: Antibacterial activity against hospital-acquired vancomycin resistant Staphylococcus aureus VRS-1 assessed as reduction in bacterial growth incubated for 18 to 24 hrs by broth microdilution method; type: functional; conditions: time 18-24 hrs; how it was run: as §1
Cell membrane = test: Disruption of bacterial cell membrane in Staphylococcus aureus ATCC 25923 assessed as increase in PI uptake at 1 to 5 times MIC measured every 10 mins for 2 hrs by PI dye based spectrophotometry
How it was run: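 Mid-log S. aureus ATCC 25923 (grown in MHB from OD₆₀₀ 0.05) washed into BET buffer (pH 7.5) at 1.11×10⁶ CFU/mL with 12 nM propidium iodide; compound at 1, 2, 5× MIC, 5% DMSO final. SDS 0.5% positive, buffer negative control. Fluorescence (ex 532/em 620 nm) read in the dark every 10 min for 2 h; triplicate.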

Klebsiella pneumoniae = test: Antibacterial activity against Klebsiella pneumoniae ATCC700603 assessed as reduction in bacterial growth incubated for 18 to 24 hrs by broth microdilution method; type: functional, organism-based; conditions: 700603, time 18-24 hrs
How it was run: (§2)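 Microdilution in cation-adjusted Mueller-Hinton broth per CLSI; two-fold compound series in CAMHB with 5% DMSO mixed 1:1 with bacterial suspension, giving 10⁶ bacteria/mL inoculum and 2.5% DMSO final. Top concentrations 0.1, 0.4 or 0.8 mM depending on solubility. Incubated 18–24 h at 37 °C; MIC read as lowest concentration preventing visible growth.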

Escherichia coli = test: Antibacterial activity against Escherichia coli ATCC 25922 assessed as reduction in bacterial growth incubated for 18 to 24 hrs by broth microdilution method; type: functional, organism-based; conditions: time 18-24 hrs; how it was run: as §2
Pseudomonas aeruginosa = test: Antibacterial activity against Pseudomonas aeruginosa PAO1 assessed as reduction in bacterial growth incubated for 18 to 24 hrs by broth microdilution method; type: functional, organism-based; conditions: time 18-24 hrs; how it was run: as §2

Activity (Enterococcus faecalis [1])	MIC (Staphylococcus aureus [2])	MIC (Enterococcus faecalis [3])	Structure (SMILES)	pIC50 [4]	MIC (Enterococcus faecalis [5])	MIC (Enterococcus faecalis [6])	MIC (Enterococcus faecalis [7])	MIC (Staphylococcus aureus [8])	MIC (Staphylococcus aureus [9])	MIC (Staphylococcus aureus [10])	MIC (Staphylococcus aureus [11])	MIC (Staphylococcus aureus [12])	Activity (Cell membrane)	Activity (Klebsiella pneumoniae)	Activity (Escherichia coli)	Activity (Pseudomonas aeruginosa)
> 100%	> 400 µM	> 400 µM	Nc1ccccc1C(=O)NNC(=S)Nc1ccccc1													
> 100%	> 400 µM	> 400 µM	COc1ccccc1-c1n[nH]c(=S)n1-c1ccc(Cl)c(Cl)c1													
> 100%	> 100 µM	> 100 µM	Clc1ccc(Nc2nnc(-c3ccccc3)s2)cc1Cl													
> 100%	> 400 µM	> 400 µM	Sc1nnc(-c2ccccc2)n1-c1ccccc1													
> 100%	> 100 µM	> 100 µM	COc1ccccc1C(=O)NNC(=S)Nc1ccc(Cl)c(Cl)c1													
> 100%	> 400 µM	> 400 µM	Oc1ccccc1-c1n[nH]c(=S)n1-c1ccc(F)c(F)c1													
> 100%	> 800 µM	> 800 µM	Nc1ccccc1-c1n[nH]c(=S)n1-c1ccccc1													

More lines, now with the values behind:

Structure (SMILES)	Activity (Enterococcus faecalis [1])	MIC (Staphylococcus aureus [2])	MIC (Enterococcus faecalis [3])	pIC50 [4]	MIC (Enterococcus faecalis [5])	MIC (Enterococcus faecalis [6])	MIC (Enterococcus faecalis [7])	MIC (Staphylococcus aureus [8])	MIC (Staphylococcus aureus [9])	MIC (Staphylococcus aureus [10])	MIC (Staphylococcus aureus [11])	MIC (Staphylococcus aureus [12])	Activity (Cell membrane)	Activity (Klebsiella pneumoniae)	Activity (Escherichia coli)	Activity (Pseudomonas aeruginosa)
O=C(NNC(=S)Nc1ccc(Cl)c(Cl)c1)c1ccccc1O		100 µM (≈ 35.6 µg/mL)	50 µM (≈ 17.8 µg/mL)	5.93	50 µM (≈ 17.8 µg/mL)	100 µM (≈ 35.6 µg/mL)	50 µM (≈ 17.8 µg/mL)	100 µM (≈ 35.6 µg/mL)	50 µM (≈ 17.8 µg/mL)	50 µM (≈ 17.8 µg/mL)	100 µM (≈ 35.6 µg/mL)	50 µM (≈ 17.8 µg/mL)	inactive	inactive	inactive	inactive
COc1ccc(O)c(C(=O)NNC(=S)Nc2ccccc2)c1		> 100 µM	> 100 µM	6.20												
Oc1ccccc1-c1nnc(S)n1-c1ccccc1	> 100%	> 800 µM	> 800 µM													
O=C(NNC(=S)Nc1ccc(Cl)c(Cl)c1)c1ccccc1	> 100%	> 100 µM	> 100 µM													
Oc1ccccc1NC(=S)Nc1ccc(Cl)c(Cl)c1	> 100%	25 µM (≈ 7.83 µg/mL)	50 µM (≈ 15.7 µg/mL)		50 µM (≈ 15.7 µg/mL)	50 µM (≈ 15.7 µg/mL)	100 µM (≈ 31.3 µg/mL)	50 µM (≈ 15.7 µg/mL)	50 µM (≈ 15.7 µg/mL)	50 µM (≈ 15.7 µg/mL)	50 µM (≈ 15.7 µg/mL)	100 µM (≈ 31.3 µg/mL)		inactive	inactive	inactive
CN[C@H](CC(C)C)C(=O)N[C@H]1C(=O)N[C@@H](CC(N)=O)C(=O)N[C@H]2C(=O)N[C@H]3C(=O)N[C@H](C(=O)N[C@H](C(=O)O)c4cc(O)cc(O)c4-c4cc3ccc4O)[C@H](O)c3ccc(c(Cl)c3)Oc3cc2cc(c3O[C@@H]2O[C@H](CO)[C@@H](O)[C@H](O)[C@H]2O[C@H]2C[C@](C)(N)[C@H](O)[C@H](C)O2)Oc2ccc(cc2Cl)[C@H]1O [VANCOMYCIN]					700 µM (≈ 1010 µg/mL)	350 µM (≈ 507 µg/mL)		5 µM (≈ 7.25 µg/mL)	0.7 µM (≈ 1.01 µg/mL)			> 175 µM				
O=C(NC(=S)NNC(=O)c1ccccc1O)c1ccc(Cl)c(Cl)c1	> 50%	25 µM (≈ 9.61 µg/mL)	50 µM (≈ 19.2 µg/mL)	5.94	25 µM (≈ 9.61 µg/mL)	12.5 µM (≈ 4.8 µg/mL)	50 µM (≈ 19.2 µg/mL)	25 µM (≈ 9.61 µg/mL)	25 µM (≈ 9.61 µg/mL)	50 µM (≈ 19.2 µg/mL)	25 µM (≈ 9.61 µg/mL)	100 µM (≈ 38.4 µg/mL)		inactive	inactive	inactive
